Assay results as given in ChEMBL document CHEMBL1138297, “Design, synthesis, and multivariate quantitative structure-activity relationship of salicylanilides--potent inhibitors of type III secretion in Yersinia” (J Med Chem, 2007).
Active and inactive are the calls of the source. No cut-off for these calls is given here.

Tests used:
[1] = system: Yersinia pseudotuberculosis; assay: Effect on T3S in Yersinia pseudotuberculosis 3 pIB29 assessed as inhibition of light emission at 20 uM by luciferase reporter gene assay
Summary of the method: (§1)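 YPIII pIB29 (yopE-luxAB) reporter strain grown overnight at ambient temperature in BHI with 5 mM EGTA and 20 mM MgCl2 to deplete calcium. Culture adjusted to OD600 0.15-0.25 and added to compounds in DMSO (final ≤1%). Incubated 1 h at ambient temperature with shaking, then 2 h at 37 °C. Decanal substrate added and luminescence read at once. Triplicates; repeated on ≥2 occasions.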

[2] = system: Yersinia pseudotuberculosis; assay: Effect on T3S in Yersinia pseudotuberculosis 3 pIB29 assessed as inhibition of light emission at 10 uM by luciferase reporter gene assay; summary of the method: as §1
[3] = system: Yersinia pseudotuberculosis; assay: Effect on T3S in Yersinia pseudotuberculosis 3 pIB29 assessed as inhibition of light emission at 100 uM by luciferase reporter gene assay; summary of the method: as §1
[4] = system: Yersinia pseudotuberculosis; assay: Effect on T3S in Yersinia pseudotuberculosis 3 pIB29 assessed as inhibition of light emission at 50 uM by luciferase reporter gene assay; summary of the method: as §1
[5] = system: Yersinia pseudotuberculosis; assay: Effect on T3S in Yersinia pseudotuberculosis 3 pIB29 assessed as inhibition of light emission at 5 uM by luciferase reporter gene assay; summary of the method: as §1
[6] = system: Yersinia pseudotuberculosis; assay: Effect on T3S in Yersinia pseudotuberculosis 3 pIB29 assessed as inhibition of light emission at 0.5 uM by luciferase reporter gene assay; summary of the method: as §1
[7] = system: Yersinia pseudotuberculosis; assay: Effect on T3S in Yersinia pseudotuberculosis 3 pIB29 assessed as inhibition of light emission at 1 uM by luciferase reporter gene assay; summary of the method: as §1
[8] = system: Yersinia pseudotuberculosis; assay: Effect on T3S in Yersinia pseudotuberculosis 3 pIB29 assessed as inhibition of light emission at 2 uM by luciferase reporter gene assay; summary of the method: as §1

Row | SMILES | inhibition [1] | inhibition [2] | inhibition [3] | inhibition [4] | inhibition [5] | inhibition [6] | inhibition [7] | inhibition [8] | Activity [1] | Activity [2] | Activity [3] | Activity [4]
1 | COc1cc(Cl)c(C)cc1NC(=O)c1cccc(C(C)C)c1OC(C)=O | 8% | 10% | -1% | 4% |  |  |  |  |  |  |  | 
2 | O=C(Nc1ccc(F)cc1)c1cc(I)cc(I)c1O | 78% | 62% | 100% | 99% | 26% | 5% | 3% | 6% |  |  |  | 
3 | O=C(Nc1ccc(F)cc1)c1c(O)c(Cl)cc(Cl)c1Cl | 19% | 19% | 45% | 32% |  |  |  |  |  |  |  | 
4 | O=C(Nc1ccc(Br)cc1)c1cc(I)ccc1O | 67% | 71% | 60% | 62% | 68% | 20% | 49% | 68% |  |  |  | 
5 | CC(=O)Oc1c(I)cc(I)cc1C(=O)Nc1cc(Cl)ccc1F | 58% | 34% | 95% | 89% | 9% | 6% | 1% | 1% |  |  |  | 
6 | O=C(Nc1ccc(Cl)cc1)c1cc(F)cc(F)c1 |  |  |  |  |  |  |  |  | inactive | inactive | inactive | inactive
7 | Cc1ccc(C(=O)Nc2ccccc2F)c(O)c1 | 21% | 23% | 34% | 35% |  |  |  |  |  |  |  | 
8 | COc1cc(Cl)c(C)cc1NC(=O)c1cc(C)ccc1O |  |  | -1% | 16% |  |  |  |  | inactive | inactive |  | 
9 | CC(C)(C)c1ccc(NC(=O)c2cc(F)ccc2O)cc1 | 12% | 13% | 8% | 13% |  |  |  |  |  |  |  | 
10 | CC(=O)Oc1c(I)cc(I)cc1C(=O)Nc1ccc(Br)cc1 | 86% | 69% | 95% | 94% | 38% | 11% | 8% | 7% |  |  |  | 
11 | CC(=O)Oc1c(Cl)cccc1C(=O)Nc1ccc(SC(F)(F)F)cc1 | 70% | 55% | 100% | 98% | 34% | -1% | 6% | 12% |  |  |  | 
12 | CC(C)(C)c1ccc(NC(=O)c2cc(I)cc(I)c2O)cc1 | 40% | 33% | 42% | 41% |  |  |  |  |  |  |  | 
13 | CC(=O)Oc1c(Cl)cc(Cl)c(Cl)c1C(=O)Nc1ccc(F)cc1 | 23% | 19% | 54% | 32% |  |  |  |  |  |  |  | 
14 | COc1cc(Cl)c(C)cc1NC(=O)c1cc(I)cc(I)c1O | 55% | 35% | 67% | 57% |  |  |  |  |  |  |  | 
15 | CC(C)(C)c1ccc(NC(=O)c2c(O)c(Cl)cc(Cl)c2Cl)cc1 | 28% | 27% | 34% | 23% |  |  |  |  |  |  |  | 
16 | CC(=O)Oc1ccc(I)cc1C(=O)Nc1ccc(Cl)cc1 | 100% | 99% | 100% | 100% | 99% | 58% | 73% | 92% |  |  |  | 
17 | CC(=O)Oc1c(Cl)cc(Cl)c(Cl)c1C(=O)Nc1ccccc1 |  |  | 10% | 12% |  |  |  |  | inactive | inactive |  | 
18 | O=C(Nc1ccc(SC(F)(F)F)cc1)c1cc2cc(Br)ccc2c(Br)c1O | 55% | 41% | 63% | 63% |  |  |  |  |  |  |  | 
19 | COc1cc(Cl)c(C)cc1NC(=O)c1cccc(C(C)C)c1O | 25% | 23% | 5% | 19% |  |  |  |  |  |  |  | 
20 | CC(=O)Oc1ccc(I)cc1C(=O)Nc1ccc(SC(F)(F)F)cc1 | 74% | 58% | 100% | 99% | 56% | 17% | 52% | 80% |  |  |  | 
21 | CC(=O)Oc1c(Cl)cc(Cl)c(Cl)c1C(=O)Nc1ccc(C(C)(C)C)cc1 | 7% | 4% | 12% | 19% |  |  |  |  |  |  |  | 
22 | CC(C)(C)c1cc(NC(=O)c2cc(Br)ccc2O)cc(C(C)(C)C)c1 | 9% | 12% | 0% | -4% |  |  |  |  |  |  |  | 
23 | O=C(Nc1ccc(SC(F)(F)F)cc1)c1c(O)c(Cl)cc(Cl)c1Cl | 68% | 58% | 100% | 100% | 54% | 11% | 4% | 18% |  |  |  | 

Row | SMILES | inhibition [1] | inhibition [2] | inhibition [3] | inhibition [4] | inhibition [5] | inhibition [6] | inhibition [7] | inhibition [8] | Activity [1] | Activity [2] | Activity [3] | Activity [4]
24 | O=C(Nc1cc(Cl)ccc1F)c1cc(I)cc(I)c1O | 92% | 53% | 100% | 100% | 19% | 7% | 2% | 6% |  |  |  | 
25 | CC(=O)Oc1c(C(=O)Nc2ccc(SC(F)(F)F)cc2)cc2cc(Br)ccc2c1Br | 10% | 9% | -3% | 4% |  |  |  |  |  |  |  | 
26 | O=C(Nc1ccccc1F)c1cc(Br)cc(Br)c1O | 29% | 14% | 78% | 64% |  |  |  |  |  |  |  | 
27 | O=C(Nc1ccc(Br)cc1)c1cc(I)cc(I)c1O | 100% | 100% | 100% | 100% | 94% | 36% | 64% | 74% |  |  |  | 
28 | CC(=O)Oc1ccc(Cl)cc1C(=O)Nc1ccc(Cl)c(C)c1 | 100% | 99% | 100% | 100% | 91% | 15% | 50% | 62% |  |  |  | 
29 | CC(=O)Oc1ccc(Br)cc1C(=O)Nc1cc(C(C)(C)C)cc(C(C)(C)C)c1 |  |  | 0% | 15% |  |  |  |  | inactive | inactive |  | 
30 | O=C(Nc1ccc(SC(F)(F)F)cc1)c1cccc(Cl)c1O | 81% | 61% | 100% | 99% | 38% | -2% | 3% | 13% |  |  |  | 
31 | O=C(Nc1ccc(Cl)cc1)c1ccccc1O | 64% | 14% | 100% | 99% |  |  |  |  |  |  |  | 
32 | CCCCCCCc1ccc(NC(=O)c2cc(I)cc(I)c2O)cc1 | 27% | 30% | 3% | 22% |  |  |  |  |  |  |  | 
33 | CC(=O)Oc1c(Cl)cc(Cl)c(Cl)c1C(=O)Nc1ccc(SC(F)(F)F)cc1 | 95% | 67% | 92% | 89% | 47% | 5% | 15% | 42% |  |  |  | 
34 | CC(=O)Oc1cc(C)ccc1C(=O)Nc1ccccc1F | 8% | 0% | 95% | 53% |  |  |  |  |  |  |  | 
35 | O=C(Nc1ccccc1)c1c(O)c(Cl)cc(Cl)c1Cl | 21% | 22% | 31% | 23% |  |  |  |  |  |  |  | 
36 | COc1cc(Cl)c(C)cc1NC(=O)c1cc(C)ccc1OC(C)=O |  |  |  | -2% |  |  |  |  | inactive | inactive |  | 
37 | O=C(Nc1ccccc1)c1cc(I)cc(I)c1O | 51% | 32% | 99% | 87% |  |  |  |  |  |  |  | 
38 | CC(=O)Oc1ccccc1C(=O)Nc1ccc(Cl)cc1 | 44% | 23% | 99% | 92% |  |  |  |  |  |  |  | 
39 | COc1cc(Cl)c(C)cc1NC(=O)c1cc(I)cc(I)c1OC(C)=O | 19% | 11% | 50% | 35% |  |  |  |  |  |  |  | 
40 | CC(=O)Oc1c(Cl)cc(Cl)c(Cl)c1C(=O)Nc1cc(C)cc(C)c1 | 6% | 6% | 20% | 5% |  |  |  |  |  |  |  | 
41 | CC(=O)Oc1c(I)cc(I)cc1C(=O)Nc1ccc(C(C)(C)C)cc1 | 20% | 17% | 2% | 17% |  |  |  |  |  |  |  | 
42 | CCCCCCCc1ccc(NC(=O)c2cc(I)cc(I)c2OC(C)=O)cc1 | 19% | 19% | 5% | 17% |  |  |  |  |  |  |  | 
43 | CC(=O)Oc1ccc(F)cc1C(=O)Nc1ccc(C(C)(C)C)cc1 | 37% | 37% | 22% | 22% |  |  |  |  |  |  |  | 
44 | Cc1cc(C)cc(NC(=O)c2c(O)c(Cl)cc(Cl)c2Cl)c1 | 24% | 21% | 52% | 46% |  |  |  |  |  |  |  | 
45 | CC(=O)Oc1c(Br)cc(Br)cc1C(=O)Nc1ccccc1F | 15% | 6% | 83% | 61% |  |  |  |  |  |  |  | 
46 | CC(=O)Oc1c(I)cc(I)cc1C(=O)Nc1ccccc1 | 48% | 30% | 94% | 75% |  |  |  |  |  |  |  | 
